Results published in ChEMBL document CHEMBL3352362, “Discovery of a novel, first-in-class, orally bioavailable azaindole inhibitor (VX-787) of influenza PB2” (J Med Chem, 2014).

How the values were obtained:
[1] = Half life in rat at 3 mg/kg, iv; assay type: ADME, organism-based; parameters: dose 3 mg/kg, route intravenous; conditions: in vivo
[2] = Antiviral activity against Influenza A virus A/California/07/2009 infected in MDCK cells assessed as cell protection after 3 days by cytopathic effect assay; assay type: functional, cell-based, Influenza A virus (A/California/07/2009(H1N1)); conditions: 72 h
In short: (§1)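 MDCK cells incubated with test compound and influenza A virus for 72 h (3-day CPE format). Cell viability read by an ATP end point. EC50 is the concentration giving 50% cell protection; mean of N = 3 or greater.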

[3] = Cmax in rat at 3 mg/kg, po; assay type: ADME, organism-based; parameters: dose 3 mg/kg, route oral; conditions: in vivo
Influenza A virus [4] = assay: Antiviral activity against Influenza A virus A/Puerto Rico/8/34 infected in BALB/c mouse assessed as body weight loss at 3 mg/kg bid treated after 48 hrs of infection for 10 days; assay type: functional; conditions: A/Puerto Rico/8/1934(H1N1)
In short: (§2)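 Male BALB/c mice, 8 per study, inoculated intranasally with mouse-adapted A/PR/8/34 at 5e3 TCID50/mouse. Twice-daily treatment began 48 h after infection. Survival and body weight were followed.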

Influenza A virus [5] = assay: Antiviral activity against Influenza A virus A/Puerto Rico/8/34 infected in BALB/c mouse assessed as body weight loss at 30 mg/kg bid treated after 48 hrs of infection for 10 days; assay type: functional; conditions: A/Puerto Rico/8/1934(H1N1); in short: as §2
[6] = target: Voltage-gated inwardly rectifying potassium channel KCNH2 (Homo sapiens, UniProt Q12809); assay: Inhibition of human ERG at > 30 uM relative to control
Sequence of Voltage-gated inwardly rectifying potassium channel KCNH2 (Q12809 whole entry): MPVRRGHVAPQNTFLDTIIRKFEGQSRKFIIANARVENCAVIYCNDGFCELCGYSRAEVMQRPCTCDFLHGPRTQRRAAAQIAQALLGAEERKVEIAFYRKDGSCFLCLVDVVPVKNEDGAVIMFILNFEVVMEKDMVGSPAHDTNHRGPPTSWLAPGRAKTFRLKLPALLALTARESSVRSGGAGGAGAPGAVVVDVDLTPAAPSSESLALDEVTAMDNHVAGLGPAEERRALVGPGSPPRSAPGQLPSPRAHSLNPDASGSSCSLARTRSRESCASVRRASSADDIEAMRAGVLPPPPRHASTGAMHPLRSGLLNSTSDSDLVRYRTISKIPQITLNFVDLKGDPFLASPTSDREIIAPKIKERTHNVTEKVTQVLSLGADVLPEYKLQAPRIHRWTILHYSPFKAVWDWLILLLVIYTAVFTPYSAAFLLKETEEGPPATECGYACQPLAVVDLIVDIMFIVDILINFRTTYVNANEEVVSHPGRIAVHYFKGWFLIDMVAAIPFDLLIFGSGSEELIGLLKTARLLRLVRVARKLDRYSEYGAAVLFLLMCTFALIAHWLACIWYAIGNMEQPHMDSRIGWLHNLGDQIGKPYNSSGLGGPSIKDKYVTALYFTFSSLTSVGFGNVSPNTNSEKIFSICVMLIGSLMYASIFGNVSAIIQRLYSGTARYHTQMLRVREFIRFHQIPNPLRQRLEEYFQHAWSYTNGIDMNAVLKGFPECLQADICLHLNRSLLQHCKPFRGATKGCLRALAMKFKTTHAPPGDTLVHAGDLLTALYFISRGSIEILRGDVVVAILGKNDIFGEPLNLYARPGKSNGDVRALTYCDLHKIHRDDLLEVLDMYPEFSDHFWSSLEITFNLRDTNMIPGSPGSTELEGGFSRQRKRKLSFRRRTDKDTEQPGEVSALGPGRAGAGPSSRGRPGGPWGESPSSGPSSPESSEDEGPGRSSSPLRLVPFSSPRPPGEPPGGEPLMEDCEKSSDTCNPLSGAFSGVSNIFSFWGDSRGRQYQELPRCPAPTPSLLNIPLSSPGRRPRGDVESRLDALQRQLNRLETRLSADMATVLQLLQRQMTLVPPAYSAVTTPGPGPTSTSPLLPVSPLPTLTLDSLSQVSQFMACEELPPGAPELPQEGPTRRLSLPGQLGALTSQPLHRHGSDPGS
In short: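 hERG tested by manual patch clamp.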

[7] = Oral bioavailability in rat at 3 mg/kg; assay type: ADME, organism-based; conditions: in vivo
[8] = target: Adenosine receptor A2a (Homo sapiens) (UniProt P29274); assay: Inhibition of human adenosine A2A receptor at 10 uM relative to control
Sequence of Adenosine receptor A2a (Homo sapiens) (P29274 whole entry): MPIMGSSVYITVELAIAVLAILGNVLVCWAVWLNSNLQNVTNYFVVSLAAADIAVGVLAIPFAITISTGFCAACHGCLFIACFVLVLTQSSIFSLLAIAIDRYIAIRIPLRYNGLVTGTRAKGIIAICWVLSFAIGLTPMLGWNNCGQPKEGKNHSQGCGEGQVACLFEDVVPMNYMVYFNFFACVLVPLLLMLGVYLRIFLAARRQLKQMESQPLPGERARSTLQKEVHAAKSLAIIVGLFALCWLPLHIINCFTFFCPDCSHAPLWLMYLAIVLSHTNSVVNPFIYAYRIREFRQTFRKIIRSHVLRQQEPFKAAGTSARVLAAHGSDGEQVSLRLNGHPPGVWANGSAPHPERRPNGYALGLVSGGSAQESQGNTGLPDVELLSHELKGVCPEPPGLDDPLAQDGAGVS
In short: (§3)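 Competitive binding panel of 68 receptors, ion channels and other targets, run at 10 μM compound; percent inhibition reported.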

[9] = Antiviral activity against Influenza A virus A/Mexico/4108/2009 infected in MDCK cells assessed as cell protection after 3 days by cytopathic effect assay; assay type: functional, cell-based, Influenza A virus (A/Mexico/4108/2009(H1N1)); conditions: 72 h; in short: as §1
[10] = target: Glycogen synthase kinase-3 beta (Homo sapiens, UniProt P49841); assay: Inhibition of GSK3beta (unknown origin)
Sequence of Glycogen synthase kinase-3 beta (P49841 whole entry): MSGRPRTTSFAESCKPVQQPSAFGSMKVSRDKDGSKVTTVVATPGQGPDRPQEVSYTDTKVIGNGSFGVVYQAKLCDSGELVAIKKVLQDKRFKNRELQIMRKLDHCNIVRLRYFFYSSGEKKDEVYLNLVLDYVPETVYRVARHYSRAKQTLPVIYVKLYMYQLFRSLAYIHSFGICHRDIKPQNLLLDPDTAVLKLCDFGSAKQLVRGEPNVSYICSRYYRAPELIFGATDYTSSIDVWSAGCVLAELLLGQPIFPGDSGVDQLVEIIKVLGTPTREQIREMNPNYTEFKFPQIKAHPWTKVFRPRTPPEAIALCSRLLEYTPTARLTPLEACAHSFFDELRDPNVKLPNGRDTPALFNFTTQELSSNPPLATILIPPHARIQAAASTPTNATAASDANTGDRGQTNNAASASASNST

[11] = Antiviral activity against Influenza A virus A/Texas/48/2009 infected in MDCK cells assessed as cell protection after 3 days by cytopathic effect assay; assay type: functional, cell-based, Influenza A virus (A/Texas/48/2009(H1N1)); conditions: 72 h; in short: as §1
[12] = Clearance in rat at 3 mg/kg, iv; assay type: ADME, organism-based; parameters: dose 3 mg/kg, route intravenous; conditions: in vivo
Influenza A virus [13] = assay: Antiviral activity against Influenza A virus A/Puerto Rico/8/34 infected in BALB/c mouse assessed as body weight loss at 10 mg/kg bid treated after 48 hrs of infection for 10 days; assay type: functional; conditions: A/Puerto Rico/8/1934(H1N1); in short: as §2
[14] = Antiviral activity against Influenza A virus A/New York/18/2009 infected in MDCK cells assessed as cell protection after 3 days by cytopathic effect assay; assay type: functional, cell-based, Influenza A virus (A/New York/18/2009(H1N1)); conditions: 72 h; in short: as §1
[15] = AUC in mouse at 30 mg/kg; assay type: ADME, organism-based; parameters: dose 30 mg/kg; conditions: plasma
[16] = Antiviral activity against Influenza A virus A/Georgia/20/2006 infected in MDCK cells assessed as cell protection after 3 days by cytopathic effect assay; assay type: functional, cell-based, Influenza A virus (A/Georgia/20/2006(H1N1)); conditions: 72 h; in short: as §1
[17] = target: T1, Adenosine receptor A1 (Homo sapiens) (UniProt P30542); assay: Inhibition of human adenosine A1 receptor at 10 uM relative to control; in short: as §3
T1 sequence (whole entry): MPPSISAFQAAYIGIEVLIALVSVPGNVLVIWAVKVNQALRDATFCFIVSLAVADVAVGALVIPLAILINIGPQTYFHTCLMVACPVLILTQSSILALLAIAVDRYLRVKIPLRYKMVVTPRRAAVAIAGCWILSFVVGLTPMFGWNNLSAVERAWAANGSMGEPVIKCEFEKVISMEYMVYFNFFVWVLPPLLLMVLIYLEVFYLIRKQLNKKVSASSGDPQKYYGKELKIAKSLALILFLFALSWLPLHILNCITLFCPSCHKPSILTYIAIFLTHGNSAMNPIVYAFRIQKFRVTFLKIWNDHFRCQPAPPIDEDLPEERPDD

[18] = Cmax in mouse at 30 mg/kg; assay type: ADME, organism-based; parameters: dose 30 mg/kg; conditions: in vivo
[19] = AUC in rat at 3 mg/kg, po; assay type: ADME, organism-based; parameters: dose 3 mg/kg, route oral; conditions: plasma
Influenza A virus [20] = assay: Antiviral activity against Influenza A virus A/Puerto Rico/8/34 infected in BALB/c mouse assessed as body weight loss at 1 mg/kg bid treated after 48 hrs of infection for 10 days; assay type: functional; conditions: A/Puerto Rico/8/1934(H1N1); in short: as §2
Influenza A virus [21] = assay: Antiviral activity against Influenza A virus A/Puerto Rico/8/34 infected in MDCK cells assessed as cell protection after 3 days by cytopathic effect assay; assay type: functional, organism-based; conditions: A/Puerto Rico/8/1934(H1N1), 72 h; in short: as §1
[22] = Inhibition of CYP450 (unknown origin) at > 30 uM; assay type: ADME; conditions: human
[23] = Antiviral activity against Influenza A virus A/Viet Nam/1203/2004(H5N1) infected in MDCK cells assessed as cell protection after 3 days by cytopathic effect assay; assay type: functional, cell-based; conditions: 72 h; in short: as §1
Influenza A virus [24] = assay: Antiviral activity against Influenza A virus A/Puerto Rico/8/34 infected in BALB/c mouse assessed as mouse survival at 1 to 10 mg/kg bid treated after 48 hrs of infection for 10 days; assay type: functional, A/Puerto Rico/8/1934(H1N1); conditions: dose mg/kg 1-10; in short: as §2

O=C(O)[C@H]1C2CCC(CC2)[C@@H]1Nc1nc(-c2c[nH]c3ncc(F)cc23)ncc1F [PIMODIVIR] showed a half-life [1] of 3.5 h, an EC50 [2] of 1.8 nM and a Cmax [3] of 80 ng/mL. For the same compound, the inhibition in vivo at 3 mg/kg (Influenza A virus [4]) was 10.9%, the inhibition in vivo at 30 mg/kg (Influenza A virus [5]) was 30% and the “inhibition (INH)” value [6] was “Not Active”. The bioavailability [7] was 26%, the inhibition [8] was 62% and the EC50 [9] was 2.7 nM. It also gave a Ki [10] of 1600 nM, an EC50 [11] of 2.8 nM and a clearance [12] of 26 mL/min/kg. The inhibition in vivo at 10 mg/kg (Influenza A virus [13]) was 7.1%, the EC50 [14] was 0.59 nM and the AUC [15] was 22000 ng·h/mL. It also gave an EC50 [16] of 2.6 nM, an inhibition [17] of 96% and a Cmax [18] of 18000 ng/mL. It also gave an AUC [19] of 500 ng·h/mL, an inhibition in vivo at 1 mg/kg (Influenza A virus [20]) of 22.5% and an EC50 (Influenza A virus [21]) of 0.32 nM. For the same compound, the “inhibition (INH)” value [22] was “Not Active”, the EC50 [23] was less than 0.15 nM and the Survival (Influenza A virus [24]) was 100%.
